Bioassay records from PubChem BioAssay.
STAT1 act = STAT1 signaling activators, primary screen, cell-based, HTS, luciferase reporter; NIH 3T3 STAT1-luciferase reporter, IFN-gamma, luminescence; 100% = IFN-gamma alone, no compound; activation (% of control), % at 5.5 µM; 200,000 tested, 2.6% active; AID 932, 2007;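 active = activation above the screen-wide mean activation plus 3 SD, cut at about 130% in these data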;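 note: raw ratio to IFN-gamma control signal so 100% means no change and 0% no light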
APP 5'UTR act = activators of APP 5'UTR luciferase reporter, primary screen, SH-SY5Y cells. SH-SY5Y APP 5'UTR luciferase reporter, luminescence; zero percent = DMSO vehicle wells. activation, % at 2 µM. 190,000 tested, 1% active;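 active = activation above a set limit, based on mean plus 3 SD of controls, cut at about 140% in these data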
NF-kB neuron act = activators of NF-kB expression in neurons, primary screen, cell-based, HTS. 190,000 tested, 1.6% active. human neuronal cells, NF-kB reporter expression; stronger effect = higher value. fold change at 12.5 µM; in the data active = fold change above about 3.3
STAT3 inh = IL-6 driven STAT3 reporter inhibitors, primary screen, U3A cells, luciferase, luminescence, MLSCN library | IL-6 STAT3-luciferase reporter; host cell line lacks STAT1 | inhibition, % at 5.5 µM | 190,000 tested, 0.89% active | AID 862, 2007;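 active = inhibition above the mean inhibition across all screened compounds plus 3 SD, cut at about 44% in these data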;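 note: 0% = DMSO only wells and 100% = 100 µM nifuroxazide control wells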
STAT3 activator = IL-6 driven STAT3 reporter potentiators, primary screen, U3A cells, luciferase, luminescence, MLSCN library; IL-6 STAT3-luciferase reporter; 100% = signal with IL-6 EC80 alone; 190,000 tested, 0.91% active; AID 871, 2007; activation (% of control), % at 5.6 µM;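 active = activation above the screen-wide mean of compound activation plus 3 SD, cut at about 130% in these data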;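 note: 0% = background luminescence of wells with medium and substrate only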
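Material: human STAT1-deficient U3A cells with stable STAT3-luciferase reporter / Probe or stimulus: IL-6 stimulus at 33 ng/mL final / Schedule: 1 h compound pre-exposure, 6 h IL-6 stimulation, 37 °C / Technique: luminescence / Read-out basis: percent of IL-6-only median luminescence / Control set: IL-6-only high control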
STAT1 inh = STAT1 signaling inhibitors, primary screen, cell-based, HTS, luciferase reporter; NIH 3T3 STAT1-luciferase reporter, IFN-gamma, luminescence; inhibition, % at 5.5 µM; 200,000 tested, 0.35% active; AID 920, 2007;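 active = inhibition above a set limit, the mean inhibition across all tested compounds plus 3 SD, cut at about 34% in these data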;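 note: 0% = IFN-gamma with DMSO and 100% = IFN-gamma with 300 µM nifuroxazide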
Numbers without * were called inactive; nt = no result given. Sampled rows, rich in hits. Any-hit rate of the full collection: about 5.1%.

SMILES	STAT1 act	APP 5'UTR act	NF-kB neuron act	STAT3 inh	STAT3 activator	STAT1 inh
O=C(Nc1sc2c(c1C(=O)O)CCCCC2)c1cccs1	116	174*	1.9	2	102	-21
COc1ccc(C(C#N)N2N=C(c3ccccc3)CC2c2ccccc2)cc1OC (stereo not drawn)	112	55	1.8	12	92	-14
O=C(O)CCC(=O)N1CCN(c2nc3ccccc3s2)CC1	106	4	1.2	4	98	-7
Cc1ccccc1-n1nnnc1Sc1nnnn1-c1ccccc1	76	-5	0.62	0	104	26
Oc1ccc(Br)cc1/C=N/N1CCCCC1	110	54	4*	7	92	-11
COc1ccc(C(=O)CSc2nnc3ccccn23)cc1OC	104	11	1.3	-8	115	-6
CCNC(=S)Nc1ccc(S(=O)(=O)Nc2cc(C)nc(C)n2)cc1	98	17	1.1	-3	105	3
CCOC(=O)c1cc(=O)c2c([N+](=O)[O-])ccc(OC)c2o1	110	-3	1.3	-5	104	-12
Cc1nc2sc3c(c2c(=O)n1N)CCC3	102	2	1.2	6	101	-3
Cn1c(=O)c2c(nc(NCc3cccnc3)n2Cc2ccccc2Cl)n(C)c1=O	89	-2	1.1	0	107	11
CCn1cnc2cc(NCc3nc4ccccc4n3C)ccc21	124	146*	5.5*	22	86	-26
O=C(Nc1ccc(Cl)cc1)NC1CCCCC1	138*	46	2.6	-15	115	-43
O=[N+]([O-])c1ccc(Nc2ccc3ccccc3c2)nc1	133*	30	1.9	5	98	-37
CC(C)(C)c1ccc(/C=C/C(=O)N2CCN(c3ncccn3)CC2)cc1	99	-2	1	-7	108	1
O=C(c1ccc(COc2ccccc2Cl)o1)N1CCCC1	80	-9	0.82	19	84	35*
Cc1csc(Nc2ccccc2)n1	108	41	1.7	16	94	-8
COc1ccc(-c2cc(C(=O)NC(C)C)no2)cc1	144*	106	3.7*	10	92	-43
Cc1cc(C(=O)Nc2cccc(C(=O)O)c2)c(C)o1	91	12	1.2	-17	113	10
CCOC(=O)c1cnn2c(C)cc(-c3ccc(F)cc3)nc12	146*	82	3	3	102	-50
c1ccc(-n2ncc3c(NCCN4CCOCC4)ncnc32)cc1	133*	30	1.8	-3	106	-36
COc1cc(/C=N/NC(=O)c2ccccn2)cc2c1OCO2	129*	37	0.93	-6	106	-32
Fc1ccc(-c2cnn3c(-c4ccncc4)ccnc23)cc1	148*	199*	6.4*	37	74	-54
Cc1ccc(/C=N/NC(=O)c2cccs2)s1	126	43	2.6	2	102	-29
Cc1occc1C(=O)N/N=C/C(Br)=C/c1ccccc1	148*	155*	6.4*	24	81	-54
Cc1ccc(OCC(=O)Nc2cccc(-c3nnc(-c4ccccc4)o3)c2)cc1	143*	97	2.3	20	88	-44
SMILES	STAT1 act	APP 5'UTR act	NF-kB neuron act	STAT3 inh	STAT3 activator	STAT1 inh
CCOC(=O)C1=C(C)NC(SCC(=O)Nc2cc(C)on2)=C(C#N)C1c1cccs1 (stereo not drawn)	62	4	1	18	86	51*
CN(C)CCC(=O)c1cccc(Br)c1	100	2	1.2	1	103	-3
CCC(=O)N/C(N)=N/c1nc(C)c2cc(OC)ccc2n1	134*	27	1.5	-21	122	-36
O=C1CCNc2cc3ccccc3cc21	100	-5	0.71	-40	137*	-1
Cc1ccc(-c2nc(C=Nc3ccccc3)c(O)o2)cc1	121	41	2.2	10	97	-22
CCOc1ccc(C2=NNC(c3cccs3)=Nc3ccc(OC)cc32)cc1	100	8	6.4*	-3	106	2
Cc1cc(NC(=O)NC(=O)c2ccc(F)cc2F)n[nH]1	149*	89	2.5	34	73	-53
